Assay outcomes: PubChem BioAssay, several laboratories
H9c2 TAG inh – reduces triacylglycerol accumulation in H9c2 cells; Nile Red lipid (TAG) fluorescence; cells loaded with 200 µM oleic acid; inhibition, % at 12.5 µM; hit rate 0.66% among 230,000;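 active means pattern-corrected inhibition of lipid staining of at least 50% with the nuclear-stain viability signal not falling by more than 50%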
Rad51 HR inh – Rad51 (human) homologous recombination inhibition | Q06609 | inhibition, % at 10 µM | hit rate 0.085% among 200,000 | hRad51 DNA strand exchange, fluorescence dequenching;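 active means inhibition above 40% at the single screening dose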
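Test system: preformed human Rad51 ssDNA filaments. Compound dosing: single dose, 10 µM final compound. Incubation: filaments 15 min 37 °C, then compound 30 min. Technique: FRET fluorescence dequenching, excitation 485 nm, emission 520 nm. Read-out basis: percent inhibition from fluorescence, normalised to plate control and blank means. Benchmarks: plate controls and plate blanks.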
MDM2 E3 inh – blocks human Mdm2 ubiquitin ligase activity. Q00987. cell-based MDM2 ubiquitination luciferase reporter, 2 h; 0 = plate control, 100 = twice control, blank-subtracted. signal enhancement, % at 5 µM. hit rate 0.11% among 210,000. AID 1230;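 active means signal enhancement of 30% or more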;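 further: luminescence tracks abundance of the self-degrading MDM2-luciferase fusion protein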
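Test system: stable mammalian line carrying autodegrading MDM2–luciferase fusion reporter; quantity: 2000 cells in each well; times: 4 h cell settling then 2 h compound exposure, 37 °C; detection: luminescence with SteadyLite reagent, 15 min at room temperature; evaluation: percent signal gain over controls, blank-subtracted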
PKD1 kinase inh – blocks activity of human protein kinase D1 | Q15139 | PKD1 kinase fluorescence polarization assay | inhibition, % (concentration not given with the values) | hit rate 0.056% among 200,000 | AID 797; in the data active means inhibition above about 50%
PERK inhibitor – blocks human PERK kinase; Q9NZJ5; CHO PERK-DD fusion, SEAP luminescence translation reporter; inhibition, % at 5.6 µM; hit rate 0.17% among 220,000;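 active means inhibition above the mean inhibition of all tested compounds plus 3 SD, set separately per screening campaign, cut at about 2.9% in these data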;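 further: PERK kinase domain activated by AP20187 dimerizer at 100 nM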
Target sequence (Q9NZJ5 whole entry, looked up, the tested form may be a part): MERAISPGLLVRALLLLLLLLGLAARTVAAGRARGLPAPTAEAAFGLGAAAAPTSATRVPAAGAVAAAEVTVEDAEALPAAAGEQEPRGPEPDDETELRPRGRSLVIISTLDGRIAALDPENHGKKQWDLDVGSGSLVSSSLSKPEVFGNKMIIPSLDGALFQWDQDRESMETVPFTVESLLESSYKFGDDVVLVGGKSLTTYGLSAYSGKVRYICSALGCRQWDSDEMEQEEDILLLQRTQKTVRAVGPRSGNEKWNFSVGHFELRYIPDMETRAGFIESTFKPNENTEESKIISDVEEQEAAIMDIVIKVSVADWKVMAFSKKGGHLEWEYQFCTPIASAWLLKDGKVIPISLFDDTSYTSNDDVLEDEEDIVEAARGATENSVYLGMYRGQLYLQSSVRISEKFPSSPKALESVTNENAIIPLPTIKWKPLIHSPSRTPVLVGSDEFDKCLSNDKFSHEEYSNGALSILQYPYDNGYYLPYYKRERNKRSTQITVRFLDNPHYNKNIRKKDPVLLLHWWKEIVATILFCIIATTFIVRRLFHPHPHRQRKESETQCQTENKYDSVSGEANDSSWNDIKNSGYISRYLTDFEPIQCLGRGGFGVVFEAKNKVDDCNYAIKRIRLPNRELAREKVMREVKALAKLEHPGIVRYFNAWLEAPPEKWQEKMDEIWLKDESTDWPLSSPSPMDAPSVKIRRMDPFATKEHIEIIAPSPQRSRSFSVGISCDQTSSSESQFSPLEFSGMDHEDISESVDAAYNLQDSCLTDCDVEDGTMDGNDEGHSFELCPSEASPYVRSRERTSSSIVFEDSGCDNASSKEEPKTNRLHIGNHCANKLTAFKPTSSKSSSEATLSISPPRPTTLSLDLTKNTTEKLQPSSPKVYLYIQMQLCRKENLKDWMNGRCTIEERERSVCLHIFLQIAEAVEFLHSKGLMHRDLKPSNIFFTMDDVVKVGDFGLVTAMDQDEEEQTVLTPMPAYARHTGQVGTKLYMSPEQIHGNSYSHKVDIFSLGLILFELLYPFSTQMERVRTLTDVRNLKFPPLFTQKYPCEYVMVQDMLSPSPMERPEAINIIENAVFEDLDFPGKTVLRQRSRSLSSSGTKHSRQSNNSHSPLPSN
Hck-Nef inh – human Hck-Nef kinase inhibition | inhibition, % at 20 µM | AID 463187 | P08631 | Recombinant Hck-YEEI plus Nef, Z-Lyte FRET kinase assay | hit rate 0.68% among 220,000;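 active means Hck-Nef kinase inhibition above about 50%, limit read from the data; inactive means inhibition below that limit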
Hck Nef conf – confirmation of Hck-Nef kinase inhibitors. Recombinant Hck-YEEI:Nef, Z-Lyte FRET kinase assay. calls only at 10 µM. hit rate 28% among 1,300. AID 463188. shares compounds with Hck-Nef inh;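 active means average inhibition of at least 50%, with Z-scores no higher than 3 in both the phospho-tyrosine peptide and fluorescence counterscreens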
A number is an active result. Sampled rows, rich in hits. Any-hit rate of the full collection: about 1.3%.

For N#Cc1cnn(-c2ccccc2)c1NC(=O)CN1CCN(c2ccccc2)CC1 the results were H9c2 TAG inh inactive, Rad51 HR inh inactive, MDM2 E3 inh inactive, PERK inhibitor inactive and Hck-Nef inh inactive.
For COc1ccccc1C(=O)NNC(=O)C(=O)NC(C)C the results were H9c2 TAG inh inactive, Rad51 HR inh inactive, MDM2 E3 inh inactive, PKD1 kinase inh inactive, PERK inhibitor inactive, Hck-Nef inh 59 and Hck Nef conf inactive.
Cc1cc(C)c(S(=O)(=O)N2CCOC2CNC(=O)C(=O)NCc2ccco2)c(C)c1 (stereo unspecified) was read as H9c2 TAG inh inactive, Rad51 HR inh inactive, PKD1 kinase inh inactive, PERK inhibitor inactive and Hck-Nef inh inactive.
For CCNc1ccc2c(Cl)cc(=O)oc2c1 the results were MDM2 E3 inh inactive, PKD1 kinase inh inactive, PERK inhibitor inactive, Hck-Nef inh 51.9 and Hck Nef conf inactive.
`CCCCc1ccc(Nc2ncnc3nc[nH]c23)cc1` gave H9c2 TAG inh inactive, MDM2 E3 inh inactive, PKD1 kinase inh inactive, PERK inhibitor inactive and Hck-Nef inh inactive.
`c1ccc(-c2csc(-n3cccn3)n2)cc1` gave H9c2 TAG inh inactive, Rad51 HR inh inactive, MDM2 E3 inh inactive, PKD1 kinase inh inactive, PERK inhibitor inactive and Hck-Nef inh inactive.
CCOC(=O)c1cc2c(=O)n3ccccc3nc2n(CC(C)C)c1=NC(=O)c1ccco1 was read as H9c2 TAG inh inactive, Rad51 HR inh inactive, MDM2 E3 inh inactive, PKD1 kinase inh inactive, PERK inhibitor inactive, Hck-Nef inh 105.4 and Hck Nef conf inactive.
`O=C(COC(=O)c1ccc2c(c1)OCCO2)Nc1ccc(F)cc1` gave H9c2 TAG inh inactive.
O=C1c2cccc3cc([N+](=O)[O-])cc(c23)C(=O)N1CCN1CCCC1 was read as Rad51 HR inh inactive, MDM2 E3 inh inactive, PERK inhibitor inactive and Hck-Nef inh inactive.
Screening CC(C)CCn1c(=O)c(C(=O)N/N=C/c2cccc(F)c2)c(O)c2ccccc21 returned H9c2 TAG inh inactive, Rad51 HR inh inactive, MDM2 E3 inh inactive, PKD1 kinase inh inactive, PERK inhibitor inactive and Hck-Nef inh inactive.
Screening Cc1cc(-c2csc(NC(=O)c3cc4ccccc4o3)n2)c(C)n1C returned Rad51 HR inh inactive, MDM2 E3 inh inactive, PKD1 kinase inh inactive, PERK inhibitor inactive, Hck-Nef inh 59.4 and Hck Nef conf inactive.
Cc1ccc(S(=O)(=O)N2CCCCC2)cc1NCC(=O)Nc1ccc(Br)cc1F was read as H9c2 TAG inh inactive.
Screening O=C(O)c1ccccc1C(=O)Nc1ccc(Oc2ccccc2)cc1 returned H9c2 TAG inh inactive, Rad51 HR inh inactive, MDM2 E3 inh inactive, PERK inhibitor inactive and Hck-Nef inh inactive.
Screening COc1cccc2cc(C(=O)NCC3CCCO3)c(=O)oc12 (stereo unspecified) returned H9c2 TAG inh inactive, MDM2 E3 inh inactive, PKD1 kinase inh inactive, PERK inhibitor inactive and Hck-Nef inh inactive.
`O=C(Nc1c[nH]c(=O)[nH]c1=O)c1ccc2c(c1)C(=O)N(c1cccc([N+](=O)[O-])c1)C2=O` gave H9c2 TAG inh inactive, Rad51 HR inh inactive, PERK inhibitor inactive, Hck-Nef inh 93.6 and Hck Nef conf active.
`O=C(CSc1nnc(SCc2ccccc2)s1)N/N=C/c1c[nH]c2ccccc12` gave H9c2 TAG inh inactive, Rad51 HR inh inactive, MDM2 E3 inh inactive, PKD1 kinase inh inactive, PERK inhibitor inactive, Hck-Nef inh 95 and Hck Nef conf active.
CCN1CCN(Cc2ccc(NC(=O)c3ccc(C)c(NC(=O)c4ccnnc4)c3)cc2C(F)(F)F)CC1 was read as H9c2 TAG inh inactive, Rad51 HR inh inactive, MDM2 E3 inh inactive, Hck-Nef inh 55 and Hck Nef conf inactive.
For CSc1ccc(/C=C/C(=O)c2ccc(NC(=O)C(C)C)cc2)cc1 the results were H9c2 TAG inh inactive, Rad51 HR inh inactive, MDM2 E3 inh inactive, PKD1 kinase inh inactive, PERK inhibitor inactive and Hck-Nef inh inactive.
For O=C(Cc1ccc(F)cc1)NCCS(=O)(=O)N1CCN(c2cccc(Cl)c2)CC1 the results were H9c2 TAG inh inactive.
`COc1ccc(NC(=O)N(C)[C@H]2C[C@H]3c4[nH]c5ccc(-c6ccc(OC)cc6)cc5c4CCN3C[C@H]2[C@H](C)O)cc1` gave H9c2 TAG inh inactive.
CC1(C(=O)NCc2ccc(F)c(F)c2)Cc2c(-c3cccc(C(N)=O)c3)ccnc2O1 (stereo unspecified) was read as H9c2 TAG inh inactive.
Screening O=C(N/N=C/c1ccc(O)cc1)Nc1cccc2nsnc12 returned H9c2 TAG inh inactive, Rad51 HR inh inactive, MDM2 E3 inh inactive, PKD1 kinase inh inactive, PERK inhibitor inactive, Hck-Nef inh 52.6 and Hck Nef conf inactive.
For CC1CCN(C(=O)c2cc3ccccc3cc2O)CC1 the results were H9c2 TAG inh inactive.
Screening COc1cc(C=C2C(=O)c3ccccc3C2=O)ccc1O returned H9c2 TAG inh inactive, Rad51 HR inh inactive, MDM2 E3 inh inactive, PERK inhibitor inactive, Hck-Nef inh 74.4 and Hck Nef conf inactive.
`O=C1COc2ccc(-c3csc(NCCc4ccccc4)n3)cc2N1` gave H9c2 TAG inh inactive, Rad51 HR inh inactive, MDM2 E3 inh inactive, PKD1 kinase inh inactive, PERK inhibitor inactive, Hck-Nef inh 128 and Hck Nef conf active.
Cn1c(=O)n(C)c2cc(NC(=O)COc3ccc(Cl)cc3)ccc21 was read as H9c2 TAG inh inactive, Rad51 HR inh inactive, MDM2 E3 inh inactive, PKD1 kinase inh inactive, PERK inhibitor inactive and Hck-Nef inh inactive.
Screening CCc1ccc2nc(NC(=O)c3ccc4c(=O)[nH]c(CN5CCOCC5)nc4c3)sc2c1 returned Rad51 HR inh inactive, MDM2 E3 inh inactive, PKD1 kinase inh inactive, PERK inhibitor inactive, Hck-Nef inh 108.6 and Hck Nef conf active.
For CCCCCCc1cc2cc(C(=O)Nc3ccccc3)c(=O)oc2cc1O the results were Rad51 HR inh inactive, MDM2 E3 inh inactive, PKD1 kinase inh inactive, PERK inhibitor inactive, Hck-Nef inh 72 and Hck Nef conf inactive.
Screening CCOC(=O)Cn1nc2sc3ccccc3n2c(=O)c1=O returned H9c2 TAG inh inactive, Rad51 HR inh inactive, MDM2 E3 inh inactive, PERK inhibitor inactive and Hck-Nef inh inactive.
Screening Cc1cc2nc(-c3ccc(SCc4ccc(C(=O)O)cc4)nc3)[nH]c2cc1C returned Rad51 HR inh inactive, MDM2 E3 inh inactive, PKD1 kinase inh inactive, PERK inhibitor inactive, Hck-Nef inh 74.2 and Hck Nef conf active.
For CCc1ccc2nc(NC(=O)c3ccc(N4C(=O)CCC4=O)cc3)sc2c1 the results were H9c2 TAG inh inactive, Rad51 HR inh inactive, PERK inhibitor inactive and Hck-Nef inh inactive.
